Measurements taken from ChEMBL document CHEMBL1127424, “7-azetidinylquinolones as antibacterial agents. 2. Synthesis and biological activity of 7-(2,3-disubstituted-1-azetidinyl)-4-oxoquinoline- and -1,8-naphthyridine-3-carboxylic acids. Properties and structure-activity relationships of quinolones with an azetidine moiety” (J Med Chem, 1994).
In brackets after ≈: the same amount, converted by molar mass.

Assays:
[1] = tested on: Enterococcus faecalis; test: In vitro minimum inhibitory concentration for Streptococcus faecalis ATCC 10541; assay type: functional
Summary of the method: (§1)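 Serial 2-fold agar dilution in Mueller Hinton medium, run alongside a reference quinolone. Inoculum adjusted to 10⁸ cfu/mL; compound range 0.007–16 μg/mL.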

[2] = tested on: Proteus vulgaris; test: In vitro minimum inhibitory concentration for Proteus vulgaris ATCC 8427; assay type: functional; summary of the method: as §1
[3] = tested on: Bacillus cereus; test: In vitro minimum inhibitory concentration for Bacillus cereus ATCC 11778; assay type: functional; summary of the method: as §1
[4] = tested on: Pseudomonas aeruginosa; test: In vitro minimum inhibitory concentration for Pseudomonas aeruginosa ATCC 10145; assay type: functional; summary of the method: as §1
[5] = tested on: Staphylococcus epidermidis; test: In vitro minimum inhibitory concentration for Staphylococcus epidermidis ATCC 155-1; assay type: functional; summary of the method: as §1
[6] = HPLC capacity factor (k'); assay type: ADME
Summary of the method: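 Ion-pair reversed-phase HPLC on ODS-2 (10 μm) at 45 °C. Mobile phase: 10 mM sodium heptanesulfonate plus 50 mM KH2PO4 (pH 3.5)–methanol 45:55, 1 mL/min. Samples at 100 μg/mL in DMF, injected in duplicate, UV 280 nm. k' = (tR − t0)/t0.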

[7] = tested on: Staphylococcus aureus; test: In vitro minimum inhibitory concentration for Staphylococcus aureus ATCC 25178; assay type: functional; summary of the method: as §1
[8] = tested on: Morganella morganii; test: In vitro minimum inhibitory concentration for Morganella morganii ATCC 8019; assay type: functional; summary of the method: as §1
[9] = tested on: Klebsiella pneumoniae; test: In vitro minimum inhibitory concentration to inhibit Klebsiella pneumoniae ATCC 10031; assay type: functional; summary of the method: as §1
[10] = tested on: Enterobacter cloacae; test: In vitro minimum inhibitory concentration for Enterobacter cloacae ATCC 23355; assay type: functional
[11] = tested on: Bacillus subtilis; test: In vitro minimum inhibitory concentration for Bacillus subtilis ATCC 6633; assay type: functional; summary of the method: as §1
[12] = tested on: Escherichia coli; test: In vitro minimum inhibitory concentration for Escherichia coli ATCC 10799; assay type: functional; summary of the method: as §1
[13] = AUC (0-4 hr) ug/ml/h; assay type: ADME, cell-free; parameters: time < 4 hr; concentration or dose not given beside the values; settings: plasma
Summary of the method: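 Mice dosed once orally at 50 mg/kg; blood taken from groups of six mice at 0.5, 1, 2 and 4 h. Serum drug assayed by disk agar diffusion bioassay (Bacillus subtilis ATCC 6633 on Seed Agar, 37 °C, 18 h), giving total activity.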

[14] = Solubility (buffer pH 7.4); assay type: physicochemical; settings: read-out: S
Summary of the method: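 Excess solid shaken in 0.05 M phosphate buffer pH 7.4 for 24 h at 25 °C. Suspension filtered through 0.22 μm, discarding the first portion. Filtrate diluted in 0.1 N HCl or 0.1 N NaOH and read by UV at the compound's absorbance maximum.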

[15] = Measured ionization constant (pKa); assay type: physicochemical; settings: read-out: pKa1
Summary of the method: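 Spectrophotometric titration at 20 ± 1 °C, 0.1 M ionic strength, pH varied with H2SO4 or NaOH made up in the compound stock. Absorbance followed at compound-specific wavelengths chosen from 200–400 nm scans. pKa1 and pKa2 taken as the inflection points of the two-step absorbance vs pH curve.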

Row | SMILES | MIC [1] [µg/mL] | MIC [2] [µg/mL] | MIC [3] [µg/mL] | MIC [4] [µg/mL] | MIC [5] [µg/mL] | Log k' [6] | MIC [7] [µg/mL] | MIC [8] [µg/mL] | MIC [9] [µg/mL] | MIC [10] [µg/mL] | MIC [11] [µg/mL] | MIC [12] [µg/mL] | AUC [13] [µg·h/mL] | solubility [14] [µg/mL] | pKa [15]
1 | CCn1cc(C(=O)O)c(=O)c2cc(F)c(N3C[C@@H](N)[C@@H]3C)nc21 | 2 (≈ 6.24 µM) | 0.5 (≈ 1.56 µM) | 0.5 (≈ 1.56 µM) | 2 (≈ 6.24 µM) | 0.5 (≈ 1.56 µM) | -0.1061 | 0.5 (≈ 1.56 µM) | 0.25 (≈ 0.78 µM) | 0.12 (≈ 0.375 µM) | 0.12 (≈ 0.375 µM) | 0.12 (≈ 0.375 µM) | 0.25 (≈ 0.78 µM) | – | – | –
2 | C[C@H]1[C@H](N)CN1c1cc2c(cc1F)c(=O)c1c(=O)[nH]sc1n2C1CC1 | 0.25 (≈ 0.694 µM) | 0.12 (≈ 0.333 µM) | 0.06 (≈ 0.166 µM) | 0.25 (≈ 0.694 µM) | 0.03 (≈ 0.0832 µM) | 0.065 | 0.06 (≈ 0.166 µM) | 0.03 (≈ 0.0832 µM) | 0.015 (≈ 0.0416 µM) | 0.015 (≈ 0.0416 µM) | 0.015 (≈ 0.0416 µM) | 0.03 (≈ 0.0832 µM) | 16.2 | – | –
3 | CC[C@H]1[C@@H](N)CN1c1c(F)cc2c(=O)c(C(=O)O)cn(C3CC3)c2c1F | 2 (≈ 5.5 µM) | 0.25 (≈ 0.688 µM) | 0.12 (≈ 0.33 µM) | 2 (≈ 5.5 µM) | 0.12 (≈ 0.33 µM) | 0.1399 | 0.12 (≈ 0.33 µM) | 0.12 (≈ 0.33 µM) | 0.015 (≈ 0.0413 µM) | 0.12 (≈ 0.33 µM) | 0.015 (≈ 0.0413 µM) | 0.12 (≈ 0.33 µM) | 14.7 | 55.9 (≈ 154 µM) | –
4 | C[C@H]1N(c2cc3c(cc2F)c(=O)c(C(=O)O)cn3C2CC2)C[C@]1(C)O | 2 (≈ 5.77 µM) | 0.25 (≈ 0.722 µM) | 0.12 (≈ 0.346 µM) | 2 (≈ 5.77 µM) | 0.12 (≈ 0.346 µM) | 0.599 | 0.25 (≈ 0.722 µM) | 0.5 (≈ 1.44 µM) | 0.12 (≈ 0.346 µM) | 0.25 (≈ 0.722 µM) | 0.03 (≈ 0.0866 µM) | 0.25 (≈ 0.722 µM) | – | – | –
5 | CC1([N+](C)(C)C)CN(c2c(F)cc3c(=O)c(C(=O)O)cn(C4CC4)c3c2F)C1 | – | – | – | – | – | – | – | – | – | – | – | – | – | – | 6.03
6 | NC1CN(c2cc3c(cc2F)c(=O)c(C(=O)O)cn3C2CC2)C1 | – | – | – | – | – | -0.0607 | – | – | – | – | – | – | – | – | 6.49
7 | C[C@@H]1[C@@H](O)CN1c1c(F)cc2c(=O)c(C(=O)O)cn(C3CC3)c2c1F | 1 (≈ 2.85 µM) | 0.12 (≈ 0.343 µM) | 0.06 (≈ 0.171 µM) | 2 (≈ 5.71 µM) | 0.06 (≈ 0.171 µM) | 0.518 | 0.12 (≈ 0.343 µM) | 0.25 (≈ 0.714 µM) | 0.015 (≈ 0.0428 µM) | 0.12 (≈ 0.343 µM) | 0.015 (≈ 0.0428 µM) | 0.25 (≈ 0.714 µM) | – | – | –
8 | Nc1c(F)c(N2CC(N)C2)c(F)c2c1c(=O)c(C(=O)O)cn2C1CC1 | – | – | – | – | – | -0.0505 | – | – | – | – | – | – | – | – | 6.65
9 | C[C@@H]1[C@@H](O)CN1c1cc2c(cc1F)c(=O)c(C(=O)O)cn2C1CC1 | 2 (≈ 6.02 µM) | 0.06 (≈ 0.181 µM) | 0.06 (≈ 0.181 µM) | 2 (≈ 6.02 µM) | 0.06 (≈ 0.181 µM) | 0.407 | 0.12 (≈ 0.361 µM) | 0.25 (≈ 0.752 µM) | 0.015 (≈ 0.0451 µM) | 0.12 (≈ 0.361 µM) | 0.015 (≈ 0.0451 µM) | 0.25 (≈ 0.752 µM) | – | – | –
10 | C[C@H]1N(c2c(F)cc3c(=O)c(C(=O)O)cn(C4CC4)c3c2F)C[C@]1(C)N | 1 (≈ 2.75 µM) | 0.5 (≈ 1.38 µM) | 0.25 (≈ 0.688 µM) | 2 (≈ 5.5 µM) | 0.12 (≈ 0.33 µM) | 0.1312 | 0.25 (≈ 0.688 µM) | 0.12 (≈ 0.33 µM) | 0.03 (≈ 0.0826 µM) | 0.06 (≈ 0.165 µM) | 0.06 (≈ 0.165 µM) | 0.12 (≈ 0.33 µM) | 20.6 | 3.3 (≈ 9.08 µM) | –
11 | CC[C@H]1[C@@H](N)CN1c1cc2c(cc1F)c(=O)c(C(=O)O)cn2C1CC1 | 4 (≈ 11.6 µM) | 0.25 (≈ 0.724 µM) | 0.25 (≈ 0.724 µM) | 2 (≈ 5.79 µM) | 0.25 (≈ 0.724 µM) | 0.1708 | 0.25 (≈ 0.724 µM) | 0.25 (≈ 0.724 µM) | 0.015 (≈ 0.0434 µM) | 0.12 (≈ 0.347 µM) | 0.015 (≈ 0.0434 µM) | 0.12 (≈ 0.347 µM) | 3.6 | 42.2 (≈ 122 µM) | –
